Values after ≈ are worked out from the molar mass of the structure shown.
Experiments:
Haemophilus influenzae [1] = assay: MIC value was measured against haemophilus influenzae.; type: functional
How it was run: (§1)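 Susceptibility determined by standard agar-dilution method against a panel of bacterial strains.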

Haemophilus influenzae [2] = assay: MIC value was measured against haemophilus influenzae CL; type: functional
Mus musculus [3] = assay: ED50 value was measured against staphylococcus aureus after po administration in mice (in vivo, in experiment 2); type: functional
How it was run: (§2)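 Infected mice were dosed orally or subcutaneously at 1 and 5 h postinfection, 0.25 mL of antibiotic solution in 10% aqueous ethanol per dose. Tartaric acid was added where needed for solubility. Several dose concentrations were tested to give the ED50.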

Staphylococcus aureus [4] = assay: Effective dose against mice infected with Staphylococcus aureus after peroral administration (in vivo); type: functional; settings: in Mus musculus, po
Streptococcus pneumoniae [5] = assay: Effective dose against mice infected with streptococcus pneumoniae after peroral administration (in vivo); type: functional; settings: in Mus musculus, po
Streptococcus pyogenes [6] = assay: Effective dose against mice infected with streptococcus pyogenes after peroral administration (in vivo); type: functional; settings: in Mus musculus, po
Mus musculus [7] = assay: ED50 value was measured against staphylococcus aureus after sc administration in mice (in vivo, in experiment 2); type: functional; how it was run: as §2
Mus musculus [8] = assay: ED50 value was measured against streptococcus pneumoniae after po administration in mice (in vivo, in experiment 2); type: functional; how it was run: as §2
Mus musculus [9] = assay: ED50 value was measured against streptococcus pneumoniae after sc administration in mice (in vivo, in experiment 2); type: functional; how it was run: as §2
Mus musculus [10] = assay: ED50 value was measured against streptococcus pyogenes after po administration in mice (in vivo, in experiment 2); type: functional; how it was run: as §2
Mus musculus [11] = assay: ED50 value was measured against streptococcus pyogenes after sc administration in mice (in vivo, in experiment 2); type: functional; how it was run: as §2
Streptococcus pneumoniae [12] = assay: MIC value measured against streptococcus pneumoniae Park1; type: functional
Staphylococcus aureus [13] = assay: MIC value measured against staphylococcus aureus X1; type: functional
Streptococcus pyogenes [14] = assay: MIC value measured against streptococcus pyogenes C203; type: functional
[15] = tested on: Staphylococcus epidermidis; assay: microbe, parasite or virus in culture; type: functional
Mus musculus [16] = assay: ED50 value was measured against staphylococcus aureus after po administration in mice in vivo, in experiment 3); type: functional; how it was run: as §2
Mus musculus [17] = assay: ED50 value was measured against staphylococcus aureus after sc administration in mice in vivo, in experiment 3); type: functional; how it was run: as §2
Mus musculus [18] = assay: ED50 value was measured against streptococcus pneumoniae after po administration in mice in vivo, in experiment 3); type: functional; how it was run: as §2
Mus musculus [19] = assay: ED50 value was measured against streptococcus pneumoniae after sc administration in mice in vivo, in experiment 3); type: functional; how it was run: as §2
Mus musculus [20] = assay: ED50 value was measured against streptococcus pyogenes after po administration in mice (in vivo, in experiment 3); type: functional; how it was run: as §2
Mus musculus [21] = assay: ED50 value was measured against streptococcus pyogenes after sc administration in mice in vivo, in experiment 3); type: functional; how it was run: as §2
Streptococcus pneumoniae [22] = assay: MIC value was measured against streptococcus pneumoniae park1; type: functional; how it was run: as §1
Enterococcus faecalis = assay: MIC value was measured against streptococcus faecalis X66; type: functional; how it was run: as §1
[23] = tested on: Staphylococcus epidermidis; assay: MIC value was measured against staphylococcus epidermidis.; type: functional; how it was run: as §1
Mus musculus [24] = assay: ED50 value was measured against staphylococcus aureus after sc administration in mice (in vivo, in experiment 1); type: functional; how it was run: as §2
Mus musculus [25] = assay: ED50 value was measured against staphylococcus aureus infection in mice (in vivo, in experiment 1); type: functional; how it was run: as §2
Mus musculus [26] = assay: ED50 value was measured against streptococcus pneumoniae after po administration in mice (in vivo, in experiment 1); type: functional; how it was run: as §2
Mus musculus [27] = assay: ED50 value was measured against streptococcus pneumoniae after sc administration in mice (in vivo, in experiment 1); type: functional; how it was run: as §2
Mus musculus [28] = assay: ED50 value was measured against streptococcus pyogenes after po administration in mice (in vivo, in experiment 1); type: functional; how it was run: as §2
Mus musculus [29] = assay: ED50 value was measured against streptococcus pyogenes after sc administration in mice (in vivo, in experiment 1); type: functional; how it was run: as §2
Mus musculus [30] = assay: ED50 value was measured against staphylococcus aureus after po administration in mice (in vivo, in experiment 3); type: functional; how it was run: as §2
Mus musculus [31] = assay: ED50 value was measured against staphylococcus aureus after sc administration in mice (in vivo, in experiment 3); type: functional; how it was run: as §2
Mus musculus [32] = assay: ED50 value was measured against streptococcus pneumoniae after po administration in mice (in vivo, in experiment 3); type: functional; how it was run: as §2
Mus musculus [33] = assay: ED50 value was measured against streptococcus pneumoniae after sc administration in mice (in vivo, in experiment 3); type: functional; how it was run: as §2
Mus musculus [34] = assay: ED50 value was measured against streptococcus pyogenes after sc administration in mice (in vivo, in experiment 3); type: functional; how it was run: as §2
[35] = tested on: Staphylococcus epidermidis; assay: MIC value was measured against staphylococcus epidermidis 222; type: functional; how it was run: as §1
Streptococcus pneumoniae [36] = assay: MIC value was measured against streptococcus pneumoniae park1

| SMILES | MIC (Haemophilus influenzae [1]) [µg/mL] | MIC (Haemophilus influenzae [2]) [µg/mL] | MIC (Streptococcus pneumoniae [12]) [µg/mL] | MIC (Staphylococcus aureus [13]) [µg/mL] | MIC (Streptococcus pyogenes [14]) [µg/mL] | MIC [15] [µg/mL] | MIC (Streptococcus pneumoniae [22]) [µg/mL] | MIC (Enterococcus faecalis) [µg/mL] | ED50 (Staphylococcus aureus [4]) [mg/kg] | ED50 (Streptococcus pneumoniae [5]) [mg/kg] | ED50 (Streptococcus pyogenes [6]) [mg/kg] | also measured |
| --- | --- | --- | --- | --- | --- | --- | --- | --- | --- | --- | --- | --- |
| CCC(CC)CN[C@@H]1[C@H](C)[C@@H](O)[C@](C)(O)[C@@H](CC)OC(=O)[C@H](C)[C@@H](OC2CC(C)(OC)C(O)C(C)O2)[C@H](C)[C@@H](OC2OC(C)CC(N(C)C)C2O)[C@](C)(O)C[C@H]1C (some centres undefined) | 2 (≈ 2.44 µM) | 2 (≈ 2.44 µM) | 0.015 (≈ 0.0183 µM) | 0.5 (≈ 0.61 µM) | 0.015 (≈ 0.0183 µM) |  |  |  | 22 | 17 | 10 | MIC [23]: 0.5 µg/mL (≈ 0.61 µM) |
| CC[C@H]1OC(=O)[C@H](C)[C@@H](OC2CC(C)(OC)C(O)C(C)O2)[C@H](C)[C@@H](OC2OC(C)CC(N(C)C)C2O)[C@](C)(O)C[C@@H](C)[C@H](NCCOCCOC)[C@H](C)[C@@H](O)[C@]1(C)O (some centres undefined) | 2 (≈ 2.39 µM) | 2 (≈ 2.39 µM) | 0.015 (≈ 0.0179 µM) | 1 (≈ 1.19 µM) | 0.12 (≈ 0.143 µM) | 1 (≈ 1.19 µM) |  |  | 22 | 23 | 27 | ED50 (Mus musculus [24]): 3.8 mg/kg; ED50 (Mus musculus [25]): 78 mg/kg; ED50 (Mus musculus [26]): 43 mg/kg; ED50 (Mus musculus [27]): 1.4 mg/kg; ED50 (Mus musculus [28]): 37 mg/kg; ED50 (Mus musculus [29]): 5.3 mg/kg |
| CC[C@H]1OC(=O)[C@H](C)[C@@H](OC2CC(C)(OC)C(O)C(C)O2)[C@H](C)[C@@H](OC2OC(C)CC(N(C)C)C2O)[C@](C)(O)C[C@@H](C)[C@H](NCC2CC=CCC2)[C@H](C)[C@@H](O)[C@]1(C)O (some centres undefined) |  | 4 (≈ 4.82 µM) |  | 1 (≈ 1.21 µM) | 0.06 (≈ 0.0724 µM) | 0.25 (≈ 0.302 µM) |  | 0.25 (≈ 0.302 µM) | 20 | 9 | 15 | MIC (Streptococcus pneumoniae [36]): 0.008 µg/mL (≈ 0.00965 µM) |

Continued, in another order:

| MIC (Haemophilus influenzae [1]) [µg/mL] | MIC (Haemophilus influenzae [2]) [µg/mL] | MIC (Streptococcus pneumoniae [12]) [µg/mL] | MIC (Staphylococcus aureus [13]) [µg/mL] | MIC (Streptococcus pyogenes [14]) [µg/mL] | MIC [15] [µg/mL] | MIC (Streptococcus pneumoniae [22]) [µg/mL] | MIC (Enterococcus faecalis) [µg/mL] | SMILES | ED50 (Staphylococcus aureus [4]) [mg/kg] | ED50 (Streptococcus pneumoniae [5]) [mg/kg] | ED50 (Streptococcus pyogenes [6]) [mg/kg] | also measured |
| --- | --- | --- | --- | --- | --- | --- | --- | --- | --- | --- | --- | --- |
| 0.5 (≈ 0.62 µM) | 0.5 (≈ 0.62 µM) | 0.03 (≈ 0.0372 µM) | 0.5 (≈ 0.62 µM) | 0.06 (≈ 0.0743 µM) | 0.5 (≈ 0.62 µM) |  |  | CC[C@H]1OC(=O)[C@H](C)[C@@H](OC2CC(C)(OC)C(O)C(C)O2)[C@H](C)[C@@H](OC2OC(C)CC(N(C)C)C2O)[C@](C)(O)C[C@@H](C)[C@H](NCCCOC)[C@H](C)[C@@H](O)[C@]1(C)O (some centres undefined) | 16 | 16 | 14 | ED50 (Mus musculus [3]): 36 mg/kg; ED50 (Mus musculus [7]): 3.7 mg/kg; ED50 (Mus musculus [8]): 17 mg/kg; ED50 (Mus musculus [9]): 8.3 mg/kg; ED50 (Mus musculus [10]): 19 mg/kg; ED50 (Mus musculus [11]): 2.1 mg/kg |
|  | 2 (≈ 2.39 µM) |  | 0.5 (≈ 0.599 µM) | 0.12 (≈ 0.144 µM) | 0.5 (≈ 0.599 µM) | 0.06 (≈ 0.0718 µM) | 0.25 (≈ 0.299 µM) | CC[C@H]1OC(=O)[C@H](C)[C@@H](OC2CC(C)(OC)C(O)C(C)O2)[C@H](C)[C@@H](OC2OC(C)CC(N(C)C)C2O)[C@](C)(O)C[C@@H](C)[C@@H]2NC(COCCOC)O[C@H]([C@H]2C)[C@]1(C)O (some centres undefined) | > 50 | 32 | 43 | ED50 (Mus musculus [16]): 27 mg/kg; ED50 (Mus musculus [17]): 1 mg/kg; ED50 (Mus musculus [18]): 23 mg/kg; ED50 (Mus musculus [19]): < 0.6 mg/kg; ED50 (Mus musculus [20]): 34 mg/kg; ED50 (Mus musculus [21]): 0.6 mg/kg |
|  | 8 (≈ 10.3 µM) |  | 0.5 (≈ 0.645 µM) | 0.12 (≈ 0.155 µM) | 0.5 (≈ 0.645 µM) | 0.12 (≈ 0.155 µM) | 0.5 (≈ 0.645 µM) | CCC1N[C@@H]2[C@H](C)[C@@H](O1)[C@](C)(O)[C@@H](CC)OC(=O)[C@H](C)[C@@H](OC1CC(C)(OC)C(O)C(C)O1)[C@H](C)[C@@H](OC1OC(C)CC(N(C)C)C1O)[C@](C)(O)C[C@H]2C (some centres undefined) | 34 | 30 | 35 | ED50 (Mus musculus [30]): 20 mg/kg; ED50 (Mus musculus [31]): 0.8 mg/kg; ED50 (Mus musculus [32]): 17 mg/kg; ED50 (Mus musculus [33]): < 0.6 mg/kg; ED50 (Mus musculus [20]): 19 mg/kg; ED50 (Mus musculus [34]): < 0.6 mg/kg |
|  | 1 (≈ 1.25 µM) |  | 1 (≈ 1.25 µM) | 0.06 (≈ 0.0747 µM) |  | 0.015 (≈ 0.0187 µM) | 0.25 (≈ 0.311 µM) | CCCN1C(C)O[C@@H]2[C@@H](C)[C@@H]1[C@H](C)C[C@@](C)(O)[C@H](OC1OC(C)CC(N(C)C)C1O)[C@@H](C)[C@H](OC1CC(C)(OC)C(O)C(C)O1)[C@@H](C)C(=O)O[C@H](CC)[C@@]2(C)O (some centres undefined) |  |  |  | MIC [35]: 0.25 µg/mL (≈ 0.311 µM) |
